Data from ChEMBL document CHEMBL1817640, “Synthesis, trypanocidal activity and molecular modeling studies of 2-alkylaminomethylquinoline derivatives” (Eur J Med Chem, 2011).
Activity calls are given as the source filed them. The rule behind the calls is not given here.

Key:
[1] = system: Trypanosoma cruzi; experiment: Trypanocidal activity against epimastigote form of Trypanosoma cruzi assessed as [3H]thymidine uptake after 72 hrs by liquid scintillation counter; type: functional, organism-based
How it was run: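 RA-strain epimastigotes grown in biphasic medium at 26 °C, adjusted to 1.5 × 10⁶/mL. Cultured 72 h with compound at 100, 50, 10, 5, 1 and 0.5 (final). Benznidazole 5–20 as positive control. Growth measured by [³H]thymidine uptake. % inhibition = 100 − (cpm treated/cpm untreated × 100); IC50 estimated from this.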

[2] = system: Trypanosoma cruzi; experiment: Trypanocidal activity against bloodstream trypomastigote form of Trypanosoma cruzi after 24 hrs; type: functional, organism-based
How it was run: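 Trypomastigotes were taken by cardiac puncture from infected CF1 mice at peak parasitemia (day 15). Blood was diluted in complete RPMI to 1.5 × 10⁶ parasites/mL and seeded in duplicate with compound at 0.5–100 final concentration; benznidazole served as control drug. After 24 h incubation at 4 °C, surviving parasites were counted in a Neubauer chamber.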

[3] = system: Trypanosoma cruzi; experiment: Trypanocidal activity against intracellular amastigotes form of Trypanosoma cruzi expressing beta-galactosidase infected in mouse J774 cells on day 7; type: functional, organism-based; settings: J774, 168 h
How it was run: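 Host cells infected with β-galactosidase-expressing trypomastigotes at a 10:1 parasite:cell ratio. After 24 h, washed twice with PBS, then compound added at 0.5–100 in phenol-red-free complete RPMI, duplicates. Uninfected and infected controls included. Developed with CPRG (100 final) plus 1% Nonidet P-40 for 4–6 h at 37 °C, read at A570. % inhibition relative to untreated infected cells; IC50 estimated.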

[4] = Cytotoxicity against african green monkey COS7 cells after 24 hrs by MTT assay; type: cell-based; settings: chlorocebus aethiops, COS-7 cells
[5] = Selectivity index, ratio of CC50 for african green monkey COS7 cells to IC50 for bloodstream trypomastigote form of Trypanosoma cruzi; type: functional, COS-7
How it was run: (§1)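 SI = CC50 divided by the IC50 against trypomastigotes or amastigotes, respectively.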

[6] = Selectivity index, ratio of CC50 for african green monkey COS7 cells to IC50 for intracellular amastigotes form of Trypanosoma cruzi; type: functional, COS-7; how it was run: as §1
[7] = system: Trypanosoma cruzi; experiment: Antitrypanosomal activity against bloodstream trypomastigote form of Trypanosoma cruzi RA infected in C3H/HeN mouse assessed as reduction in parasites at 1 mg/kg administered 5 days after infection for 10 consecutive days relative to untreated control; type: functional
[8] = system: Trypanosoma cruzi; experiment: Antitrypanosomal activity against bloodstream trypomastigote form of Trypanosoma cruzi RA infected in C3H/HeN mouse assessed as decrease in parasitemia at 1 mg/kg administered 5 days after infection for 10 consecutive days measured on day 14 relative to untreated control; type: functional, organism-based; design: dose 1 mg/kg

Question: With `CCOC(=O)c1c(CN2CCN(C)CC2)nc2ccc(Cl)cc2c1-c1ccccc1` as the molecule, how does the IC50 [1] read?
Answer: 11.8 µM

Question: And the IC50 [2]?
Answer: 6.4 µM

Question: And the IC50 [3]?
Answer: 10.4 µM

Question: And the CC50 at 24 h [4]?
Answer: 35.9 µM

Question: What about the “Ratio CC50/IC50” value [5] of the same molecule?
Answer: 5.6

Question: What about the “Ratio CC50/IC50” value [6] of the same molecule?
Answer: 3.5

Question: Which IC50 [1] does the source give for `CCOC(=O)c1c(CCl)nc2ccc(Cl)cc2c1-c1ccccc1` here?
Answer: 31.4 µM

Question: Which IC50 [1] does the source give for `CC(C)NCc1nc2ccc(Cl)cc2c(-c2ccccc2)c1C(=O)O` here?
Answer: 89.6 µM

Question: With `O=C(Cn1ccnc1[N+](=O)[O-])NCc1ccccc1` [BENZNIDAZOLE] as the molecule, how does the IC50 [1] read?
Answer: 5.8 µM

Question: And the IC50 [2]?
Answer: 34.1 µM

Question: What about the IC50 [3] of the same molecule?
Answer: 3.6 µM

Question: What about the CC50 at 24 h [4] of the same molecule?
Answer: 706 µM

Question: What about the “Ratio CC50/IC50” value [5] of the same molecule?
Answer: 20.7

Question: And the “Ratio CC50/IC50” value [6]?
Answer: 196.1

Question: Which IC50 [1] does the source give for `CCOC(=O)c1c(CN2CCCC2)nc2ccc(Cl)cc2c1-c1ccccc1` here?
Answer: 10 µM

Question: And the IC50 [2]?
Answer: 62.4 µM

Question: And the IC50 [3]?
Answer: 40.3 µM

Question: What about the CC50 at 24 h [4] of the same molecule?
Answer: 490 µM

Question: And the “Ratio CC50/IC50” value [5]?
Answer: 7.8

Question: And the “Ratio CC50/IC50” value [6]?
Answer: 12.1

Question: Which IC50 [1] does the source give for `CCOC(=O)c1c(CN2CCOCC2)nc2ccc(Cl)cc2c1-c1ccccc1` here?
Answer: 85.3 µM

Question: Which IC50 [1] does the source give for `CC(=O)NCCCCCCNCc1nc2ccc(Cl)cc2c(-c2ccccc2)c1C(=O)O` here?
Answer: 3.4 µM

Question: And the IC50 [2]?
Answer: 3.1 µM

Question: And the IC50 [3]?
Answer: 12.8 µM

Question: What about the CC50 at 24 h [4] of the same molecule?
Answer: 771 µM

Question: What about the “Ratio CC50/IC50” value [5] of the same molecule?
Answer: 248.7

Question: What about the “Ratio CC50/IC50” value [6] of the same molecule?
Answer: 60.2

Question: What about the “fold change (FC)” value [7] of the same molecule?
Answer: 3

Question: And the Activity [8]?
Answer: Active

Question: What does the source list for `CCOC(=O)c1c(CN(CC)CC)nc2ccc(Cl)cc2c1-c1ccccc1`?
Answer: IC50 [1]: 11.6 µM; IC50 [2]: 42.6 µM; IC50 [3]: 33 µM; CC50 at 24 h [4]: 480 µM; Ratio CC50/IC50 [5]: 11.3; Ratio CC50/IC50 [6]: 14.5

Question: For `CCOC(=O)c1c(CN2CCCCC2)nc2ccc(Cl)cc2c1-c1ccccc1`, which IC50 [1] is on record?
Answer: 8.2 µM

Question: And the IC50 [2]?
Answer: 51.3 µM

Question: What about the IC50 [3] of the same molecule?
Answer: 37.9 µM

Question: What about the CC50 at 24 h [4] of the same molecule?
Answer: 311 µM

Question: And the “Ratio CC50/IC50” value [5]?
Answer: 6.05

Question: And the “Ratio CC50/IC50” value [6]?
Answer: 8.2

Question: With `CC(O)CNCc1nc2ccc(Cl)cc2c(-c2ccccc2)c1C(=O)O` (stereo not drawn) as the molecule, how does the IC50 [1] read?
Answer: 50.4 µM

Question: Which IC50 [1] does the source give for `CCOC(=O)c1c(CN(C)Cc2ccccc2)nc2ccc(Cl)cc2c1-c1ccccc1` here?
Answer: 9.7 µM

Question: And the IC50 [2]?
Answer: 128 µM

Question: What about the IC50 [3] of the same molecule?
Answer: 61 µM

Question: And the CC50 at 24 h [4]?
Answer: 315 µM

Question: What about the “Ratio CC50/IC50” value [5] of the same molecule?
Answer: 2.5

Question: And the “Ratio CC50/IC50” value [6]?
Answer: 5.2
